MC4R antagonist: MC4R antagonists of cAMP signaling, primary screen, cell-based, TR-FRET, antagonist arm of biased-ligand search. 360,000 tested, 0.48% active. inhibition, % at 6.5 µM. Melanocortin receptor 4 (Homo sapiens), P32245. MC4R-expressing cells, MTII-stimulated cAMP, LANCE TR-FRET;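 active = inhibition above its plate's cutoff, the mean of tested wells on that plate plus 3 SD, cut at about 29% in these data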
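Material – human MC4R-expressing U2OS cells · Repeats – no replicates · Detection – TR-FRET with Eu-cAMP and labeled anti-cAMP, 671 nm · Times – compound 30 min, challenge 1 h, detection 1 h · Compound – single nominal compound dose of 6.5 µM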
EBI2 antag: EBI2 receptor antagonists, beta-arrestin recruitment, primary screen, cell-based, luminescence, 7a,25-OHC stimulation, uHTS; inhibition, % at 5 µM; 7a,25-OHC stimulated; 360,000 tested, 0.81% active; G-protein coupled receptor 183 (Homo sapiens), P32249; in the data active = inhibition above about 38%;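 note: enzyme fragment complementation signal reports receptor beta-arrestin coupling in cells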
HTR2A ag: mouse Htr2a agonists via beta-arrestin recruitment, primary screen, cell-based, luminescence; AID 624169, 2012; CHO-K1 mHTR2A beta-arrestin complementation; percent of 30 µM serotonin response; activation, % at 7.6 µM; 360,000 tested, 0.66% active;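 active = activation above a run cutoff, the mean activation of all tested compounds plus 3 SD, cut at about 14% in these data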
Target sequence (P35363 whole entry, looked up): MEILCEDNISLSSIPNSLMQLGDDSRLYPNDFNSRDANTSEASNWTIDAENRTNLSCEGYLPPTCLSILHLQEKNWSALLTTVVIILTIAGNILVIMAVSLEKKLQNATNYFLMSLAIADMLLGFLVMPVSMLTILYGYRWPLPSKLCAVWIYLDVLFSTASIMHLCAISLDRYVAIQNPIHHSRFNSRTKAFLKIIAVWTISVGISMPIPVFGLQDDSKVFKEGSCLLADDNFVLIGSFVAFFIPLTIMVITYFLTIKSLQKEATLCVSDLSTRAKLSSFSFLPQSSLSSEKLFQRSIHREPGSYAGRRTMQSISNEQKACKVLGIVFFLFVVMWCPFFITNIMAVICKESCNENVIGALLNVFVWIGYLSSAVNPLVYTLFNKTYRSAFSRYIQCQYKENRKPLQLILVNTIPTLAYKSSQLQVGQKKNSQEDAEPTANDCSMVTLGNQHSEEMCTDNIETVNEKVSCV
MC4R barr agon: MC4R agonists recruiting beta-arrestin, primary screen, cell-based, luminescence, agonist arm of biased-ligand search; Melanocortin receptor 4 (Homo sapiens), P32245; U2OS MC4R beta-arrestin complementation; percent of melanotan II response, DMSO zero; activation, % at 8.9 µM; 360,000 tested, 0.98% active; AID 540308, 2011;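 active = activation above a per-plate cutoff, the mean activation of sample wells on that plate plus 3 SD, cut at about 8% in these data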
EBI2 conf: EBI2 antagonist hit retest, beta-arrestin, confirmation, cell-based, single concentration, luminescence, 7a,25-OHC stimulation; 2,400 tested, 29% active; 7a,25-OHC antagonism; shares compounds with EBI2 antag; inhibition, % at 5 µM;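 active = inhibition of at least 50%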
EBI2 ag: EBI2 agonist activity of antagonist hits, confirmation, counter-screen for EBI2 antagonist project, cell-based, single concentration, agonist mode, luminescence | shares compounds with EBI2 antag | EBI2-expressing cells, 60 min; 0% vehicle, 100% 7α,25-dihydroxycholesterol control | activation, % at 5 µM | 2,400 tested, under 10 active | AID 652000, 2013;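 active = activation of at least 50%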
bGal counter: E. coli beta-galactosidase enzyme inhibition, confirmation, counter-screen for EBI2 antagonist project, biochemical, luminescence, single concentration | shares compounds with EBI2 antag | purified beta-galactosidase, luminescent Galacton Star, 15 min | inhibition, % at 5 µM | 2,400 tested, 1% active;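 active = replicate-average signal at least 3 plate SD below neutral wells, shown as high inhibition, flagging enzyme-inhibiting false positives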;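 note: higher means stronger loss of beta-gal luminescence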
A number is an active result; 0 = inactive; - = not tested or not shown. Only some compounds are listed: those with a hit (about 2.8% of all), similar ones and a draw of the others.

SMILES	MC4R antagonist	EBI2 antag	HTR2A ag	MC4R barr agon	EBI2 conf	EBI2 ag	bGal counter
O=C(OCc1cn([C@@H]2C[C@H](c3ccc(Cl)cc3)N(C(=O)c3cccs3)C[C@H]2O)nn1)c1ccccc1	0	0	0	0	-	-	-
CO[C@H]1CN(C)C(=O)c2cc(NC(=O)c3ccccc3)ccc2OC[C@H](C)NC[C@@H]1C	-	0	0	-	-	-	-
C/C(=N\NC(=S)NCc1ccccc1)c1ccccc1F	0	0	0	0	-	-	-
COc1ccc2nc(C)cc(SCC(=O)NNC(=O)COc3ccccc3)c2c1	0	48	0	0	0	0	0
Cc1cc(-c2nc(C)c(-c3nnc(SCC(=O)Nc4cc(Cl)cc(Cl)c4)n3C)s2)no1	0	0	0	0	-	-	-
CCC1Nc2ncnc(N3CCN(c4ccccc4)CC3)c2N(Cc2ccc(OC)cc2)C1=O (configuration not stated)	0	56.1	0	0	60.3	0	61.2
COc1ccccc1C(=O)Nc1ccc(N2CCN(Cc3ccccc3)CC2)cc1	0	0	0	0	-	-	-
COC(=O)c1ccc(N2CCC(c3cc(-c4ccc(OC)cc4)n[nH]3)CC2)c([N+](=O)[O-])c1	0	50	0	0	0	0	0
COc1cc(-c2nc(-c3ccccc3)c(-c3cccs3)[nH]2)cc(OC)c1OC	0	45.2	0	0	0	0	0
OCC[C@@H]1C[C@H](O)[C@@H](O)[C@]2(OCc3cc(Cl)ccc32)O1	-	0	0	-	-	-	-
C=CCN1C(=O)NC(c2ccccc2)(C(F)(F)F)S/C1=C(\C#N)c1nnc(N2CCOCC2)n1-c1ccccc1 (configuration not stated)	0	52.8	0	0	52.6	0	0
CCn1c(SCC(=O)NC2CCCC2)nc2c(c1=O)SCC2	0	0	0	0	-	-	-
CCC(=O)OCc1cc2cccc(C)c2[nH]c1=O	0	0	0	0	-	-	-
CCCCCCSc1ccc([C@H]2N[C@@](C)(C(=O)OC)[C@H]3C(=O)N(C)C(=O)[C@@H]23)cc1	0	0	0	0	-	-	-
CCOC(=O)c1cnn(-c2nc(-c3cccc(F)c3)cs2)c1C(F)(F)F	0	47.7	0	0	0	0	0
FC(F)(F)c1cnc(N2CCC(=NOCc3ccc(Cl)cc3)CC2)c(Cl)c1	0	53.8	0	0	0	0	0
O=C(O)c1cnn(-c2nc(-c3cccc(F)c3)cs2)c1C(F)(F)F	0	0	0	0	-	-	-
CC(=O)c1ccc(-c2cnc3c(NC=O)cc(-c4ccc(C(=O)N5CCOCC5)cc4)cn23)cc1	0	0	0	0	-	-	-
C/C(=N\Nc1nc2ccccc2s1)c1ccc(Br)s1	0	0	0	0	-	-	-
CCC1OC(C)Cc2[nH][nH]c(=O)c21 (configuration not stated)	-	0	0	-	-	-	-
Cc1ccc(NC(=O)CSC2=Nc3ccccc3C3CC=NN23)c(C)c1 (configuration not stated)	0	0	0	0	-	-	-
O=C(COc1ccc(Cl)cc1)N1CCN(C(=O)c2cccs2)CC1	0	80	0	0	0	0	0
CCOC(=O)C1CCN(C(=O)COc2ccc(Br)cc2Br)CC1	0	44.3	0	0	0	0	0
O=C(CCc1ccccc1)N1CCN(C(=O)CCc2ccccc2)CC1	0	55.3	0	0	0	0	0
CCc1nc2c(OCc3ccc(F)cc3)cccn2c1N(C)C(=O)COc1ccccc1	0	0	0	0	-	-	-
SMILES	MC4R antagonist	EBI2 antag	HTR2A ag	MC4R barr agon	EBI2 conf	EBI2 ag	bGal counter
Cc1cc(OCC(=O)N2CCN(c3ccccn3)CC2)c(C)cc1Br	0	53	0	0	0	0	0
COc1cc(NC(=O)c2cc([N+](=O)[O-])ccc2N2CCOCC2)ccc1NC(=O)c1ccco1	0	55	0	0	0	0	0
COc1cc2nc(CN3CCOCC3)n(CC(=O)NCC(F)(F)F)c(=O)c2cc1OC	0	0	0	0	-	-	-
CC(=O)N1c2ccc(S(=O)(=O)N3CCC(C(=O)N4CCN(c5cccc(C(F)(F)F)c5)CC4)CC3)cc2CC1C (configuration not stated)	0	0	0	0	-	-	-
CCN(CC(=O)Nc1c(F)cccc1F)C(=O)c1ccc(OC)c(S(=O)(=O)NC2CCCC2)c1	0	0	0	0	-	-	-
O=C1C=C(/C=C/C2C=CC=CC2)C[C@@H](c2ccc(Cl)cc2)C1 (some centres not stated)	0	48	0	0	0	0	0
Cc1ccc([N+](=O)[O-])cc1-c1ccc2cccc(C)c2n1	0	51.3	0	0	0	0	0
CC(C)CNC(=O)C1(C)CCCN1C(=O)C(C)(C)Oc1ccc(Cl)cc1 (configuration not stated)	0	0	0	0	-	-	-
CCOc1ccc(NC(=S)N2CCC(C(O)(c3ccccc3)c3ccccc3)CC2)cc1	0	44	0	0	0	0	0
O=C1CC2(CCN(C(=O)c3ccc(Br)cc3)CC2)Oc2ccccc21	0	54.1	0	0	0	0	0
CC(C)(C)c1nnc(N/N=C/c2ccc(Br)cc2)n(N)c1=O	0	92	0	0	80	0	0
O=C(O)CCN1C(=O)c2ccc(NC(=O)CCc3ccccc3)cc2C1=O	0	0	0	0	-	-	-
CC1(C(=O)NS(=O)(=O)c2ccc(F)cc2F)CCN1C(=O)CCc1ccc(Cl)cc1Cl (configuration not stated)	0	0	0	0	-	-	-
CCOC(=O)[C@]12CCCC=C1N(Cc1cccc3ccccc13)C(=O)[C@H](CC(=O)NCCCN1CCCC1=O)C2	-	0	0	-	-	-	-
COc1ccc([C@H]2CC(=O)C=C(c3ccc4ccn(C)c4c3)C2)cc1	0	73	0	0	0	0	0
CC(C)c1ccc(C(=O)NCc2ccc(Cl)cc2)cc1	0	61.1	0	0	0	0	0
c1ccc(OCCN2CCN(C(c3ccccc3)c3ccccc3)CC2)cc1	0	45	0	0	0	0	0
